High-throughput results as filed in PubChem BioAssay.
In the library only some 3.5% were active in any assay of this set; here they are far more common.
MrgX1 antag: human MrgX1 receptor antagonism, primary screen; actives 1.3% (n = 310,000); MRGX1-HEK293 calcium flux, Fluo-4, BAM8-22 antagonism; hits give low values; AID 588676; B-score at 10 µM;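 active means calcium-response B-score plate-corrected more than 3 library SD below zero, starting fluorescence within 5 deviations, no agonist response on first addition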;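 further: peak minus trough fluorescence over baseline after final BAM8-22 challenge near maximal dose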
Target sequence (Q96LB2 whole entry, looked up): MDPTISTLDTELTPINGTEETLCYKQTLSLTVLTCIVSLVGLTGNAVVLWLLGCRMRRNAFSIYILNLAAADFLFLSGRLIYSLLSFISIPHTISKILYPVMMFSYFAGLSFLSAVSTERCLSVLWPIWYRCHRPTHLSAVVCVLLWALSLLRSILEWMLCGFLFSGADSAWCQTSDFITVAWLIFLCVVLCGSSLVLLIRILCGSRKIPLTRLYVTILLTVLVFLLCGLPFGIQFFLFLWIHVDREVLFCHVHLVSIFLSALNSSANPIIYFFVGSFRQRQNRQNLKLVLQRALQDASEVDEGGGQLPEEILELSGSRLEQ
RGS4 block: human RGS4 inhibition | AID 463165 | HEK293 M3R/RGS4 inducible, Fluo-4 calcium flux; hits give high values; triggered by carbachol at its EC20 | actives 0.45% (n = 310,000) | B-score at 10 µM | P49798;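 active means B-score, a plate-corrected calcium signal, over three deviations above library mean, with baseline fluorescence within five deviations of library mean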;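 further: RGS4 expression induced by doxycycline in cells with stable M3 receptor; B-score is computed from the integrated fluorescence ratio over baseline after carbachol; higher B-score means a larger calcium signal and so more RGS4 inhibition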
Target sequence (P49798 whole entry, looked up): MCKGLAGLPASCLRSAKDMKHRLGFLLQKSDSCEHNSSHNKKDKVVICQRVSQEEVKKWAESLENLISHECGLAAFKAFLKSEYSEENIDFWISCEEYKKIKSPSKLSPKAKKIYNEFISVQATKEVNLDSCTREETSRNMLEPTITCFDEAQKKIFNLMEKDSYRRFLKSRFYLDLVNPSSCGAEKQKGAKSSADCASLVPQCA
MrgX1 agonist: agonists of human MrgX1 receptor | Q96LB2 | MrgX1-HEK293 cells, Fluo-4 calcium fluorescence, agonist mode; hits give high values | B-score at 10 µM | actives 0.44% (n = 310,000) | AID 588627;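 active means calcium response B-score plate-corrected fluorescence ratio at least 3 library SD, with starting fluorescence B-score inside 5 SD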
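System: HEK293 cells stably expressing human MrgX1 receptor; Dosing: test compound in the initial addition of three; Schedule: overnight plating, then 30 min 37 °C plus 30 min room-temperature dye loading; Detection: kinetic calcium dye fluorescence, Fluo-4 NW; Controls: per-plate positive and negative controls for Z′ factor.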
RGS4 act: RGS4 potentiation or activation. actives 0.92% (n = 310,000). B-score at 10 µM. HEK293 M3R/inducible RGS4, carbachol calcium flux Fluo4; hits give low values;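 active means B-score of the integrated calcium signal more than 4 SD below the library mean, with starting fluorescence not abnormally high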;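 further: negative B-score means reduced calcium response which marks RGS4 activation or potentiation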
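Material: Inducible-RGS4 HEK293 cells carrying M3 receptor; also added: carbachol at ECmax as muscarinic agonist stimulus; incubation: compound preincubation 20 min at room temperature before agonist; signal: Fluo4-AM (2 µM) calcium-flux fluorescence, kinetic read; measure: integrated calcium ratio converted to B score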
MrgX1 PAM: human MrgX1 positive allosteric modulation, primary screen | B-score at 10 µM | MrgX1-HEK293, Fluo-4 calcium flux, FDSS; hits give high values | actives 0.63% (n = 310,000) | Q96LB2 | AID 588675;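 active means plate-corrected calcium response at least 3 library SD above typical, normal starting fluorescence, not activating the receptor alone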;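 further: compound read alongside a low EC10 to EC30 dose of BAM8-22 agonist; peak minus trough fluorescence over baseline measured at the second addition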
RGS4 activ val: confirmation of RGS4 activators | shares compounds with RGS4 act | actives 89% (n = 1,100) | AID 602282 | inhibition, % at 10 µM | HEK293 M3R/RGS4 inducible, carbachol calcium flux Fluo4;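 active means inhibition above 3 SD of the buffer control wells, cut at about 41% in these data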;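 further: signal is the integrated peak-minus-minimum Fluo4 fluorescence over baseline ratio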
RGS4 act ctr: activity in cells without induced RGS4 expression; AID 602283; actives 82% (n = 1,100); inhibition, % at 10 µM; HEK293 M3R non-induced RGS4, Fluo4 calcium flux; after carbachol challenge at its EC90; shares compounds with RGS4 act;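 active means inhibition exceeding 3 SD of buffer-only control wells, cut at about 26% in these data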;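 further: percent drop in integrated peak-minus-baseline over baseline Fluo4 ratio after carbachol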
Numbers without * were called inactive; i = inactive; nt = not tested or not shown.

SMILES | MrgX1 antag | RGS4 block | MrgX1 agonist | RGS4 act | MrgX1 PAM | RGS4 activ val | RGS4 act ctr
CC1CCN(C(=O)c2cc3nc(-c4ccccc4)cc(-c4ccccc4)n3n2)CC1 | i | i | i | i | i | nt | nt
CS(=O)(=O)N(CC(=O)Nc1cccc([N+](=O)[O-])c1)c1ccccc1 | i | i | i | i | i | nt | nt
Cc1ccccc1Cn1cc(NC(=O)c2nc3ncccn3n2)cn1 | i | i | i | i | i | nt | nt
Cc1cccc(CN2C(=O)CCSc3ccc(Cl)cc32)c1 | i | i | i | i | i | nt | nt
CCCCS(=O)(=O)N1CCCC(C(=O)NCC2CCCO2)C1 (stereo not drawn) | i | i | i | i | i | nt | nt
CCCCc1n[nH]c(=S)n1Cc1ccc(C)cc1 | i | i | i | -8.26* | i | 72.0* | 29.3*
COc1ccccc1C(CNc1ncnc2sc(C)c(C)c12)N(C)C (stereo not drawn) | i | i | i | -11* | i | 80.0* | 41.8*
CCOC(=O)c1oc2ccc(CNC3CCCCC3)c(Cl)c2c1C | i | i | i | -7.8* | i | 93.5* | 92.3*
CCc1ccc(OCCNC(=O)c2ccccc2SCc2ccccc2)cc1 | i | i | i | -11.3* | i | 94.0* | 79.8*
CN1CCN(Cc2cccc(Oc3ccc(Cl)cc3)c2)CC1 | i | i | i | -11.6* | i | 90.5* | 37.8*
Cn1cc(C(=O)Nc2ccc(F)c(F)c2)cn1 | i | i | i | i | i | nt | nt
Cc1nnc2n(c1=O)C(CS(=O)(=O)c1ccccc1)CS2 (stereo not drawn) | i | i | i | i | i | nt | nt
COc1cc(OC)c(NC(=S)Nc2cc(Cl)cc(Cl)c2)cc1Cl | -4.7* | i | i | i | i | nt | nt
O=C(O)c1cccc(N2C(=O)c3ccc(Oc4ccc(Cl)cc4)cc3C2=O)c1 | i | i | i | i | i | nt | nt
OCC1(CCOc2ccccc2)CCN(CC2=Cc3cc(Cl)ccc3OC2)CC1 | i | i | i | -8.72* | i | 87.0* | 55.8*
Cn1c(=O)c2c(ncn2CCOc2ccc(F)cc2)n(C)c1=O | i | i | i | -8.91* | i | 0.0 | 0.0
COc1cccc(Cc2n[nH]c(=S)n2Cc2ccco2)c1 | i | i | i | -10* | i | 60.5* | 83.8*
Cc1ccc(O)c(C(=O)c2cnc(/N=C(\N)N(C)C)nc2)c1 | i | i | i | -8.79* | i | 90.0* | 69.3*
COc1ccc(CCNC(=O)C(=O)NCC2CCCN2S(=O)(=O)c2ccccc2)cc1 (stereo not drawn) | i | i | i | -12.1* | i | 87.5* | 54.3*
O=C(N/N=C/c1ccccc1F)c1cccc(NC(=O)c2ccccc2Cl)c1 | i | i | i | i | 8.44* | nt | nt
CCOc1ccc(N2C=Nc3ccc(OCC)cc3C2)cc1 | i | i | i | i | i | nt | nt
Cc1ccc(C(=O)NC2(O)C(=O)c3ccccc3C2=O)cc1C | i | i | i | i | i | nt | nt
CC(C)OCCCN(C)C1CCN(S(=O)(=O)c2ccc(-c3cc(C(F)(F)F)no3)s2)CC1 | i | i | i | -7.74* | i | 49.0* | 83.8*
CCCN(CCC)CCCOC(=O)c1ccc(Cl)cc1Cl | i | i | i | -8.34* | i | 70.5* | 83.8*
COC(=O)C/C(N)=C(\C#N)C(=O)OC | i | i | i | i | i | nt | nt
SMILES | MrgX1 antag | RGS4 block | MrgX1 agonist | RGS4 act | MrgX1 PAM | RGS4 activ val | RGS4 act ctr
CCN(CC)CCCOC(=O)C1(c2ccccc2)CCCC1 | i | i | i | -10.8* | i | 95.0* | 92.8*
COc1ccc(C2=C/C(=C/c3cccnc3)C(=O)O2)cc1OC | i | i | i | i | i | nt | nt
N#CCSc1ncnc2ccccc12 | i | i | i | i | i | nt | nt
CC(C)=CCc1c(O)ccc2c1OC(c1ccc(O)c(O)c1)CC2=O (stereo not drawn) | i | i | i | -8.7* | i | 93.0* | 78.3*
COc1ccc(OC)c2sc(N(CCCN(C)C)C(=O)CCS(=O)(=O)c3ccccc3)nc12 | -7.58* | i | i | -12.7* | i | 83.5* | 57.8*
COc1ccc(/C=C2\COc3ccccc3C2=O)cc1OC | i | i | i | i | i | nt | nt
CCOC(=O)C1=C(C)N2C(=C(C#N)[C@@H]1c1ccc(C(=O)OC)cc1)SC[C@@]2(O)C(C)(C)C | i | i | i | -9.09* | i | 59.0* | 0.0
CNc1nc(C)nc(-n2nc(C)cc2C)n1 | i | i | i | i | i | nt | nt
CCN1CCCC1CNCc1ccccc1OCc1ccc(F)cc1 (stereo not drawn) | i | i | i | -7.62* | i | 46.0* | 0.0
CCOC(=O)N1CCC(NC2CCCCCCC2)CC1 | i | i | i | -8.1* | i | 82.0* | 0.0
COc1ccccc1C1c2ccc3ccccc3c2Oc2ncn(CCN(C)C)c(=N)c21 (stereo not drawn) | i | i | i | -8.33* | i | 86.5* | 67.3*
CCCCn1c(N)c(N(CC(C)C)C(=O)c2cccc(-n3cnnn3)c2)c(=O)[nH]c1=O | i | i | i | i | i | nt | nt
COc1ccc(-n2cccc2/C=C2\C(=N)N3N=C(C(C)C)SC3=NC2=O)cc1 | i | i | i | i | i | nt | nt
COC(=O)c1ccc(CNC(=O)CSc2nc3sc(C)c(C)c3c(=O)n2C)o1 | i | i | i | -8.15* | i | 50.5* | 0.0
CCOc1ccc(C(C)=O)cc1CSc1nnc(-c2cccs2)n1CC1CCCO1 (stereo not drawn) | i | i | i | i | i | nt | nt
O=C(Nc1ccc(Oc2ccccc2)nc1)C1CCCCN1Cc1ccc(O)cc1 (stereo not drawn) | i | i | i | -8.16* | i | 74.0* | 28.3*
NC(=O)c1ccsc1NC(=O)c1coc2ccccc2c1=O | i | i | i | i | i | nt | nt
CC1=C(C)CC(C(=O)Nc2ccc3c(c2)OCO3)C(C(=O)O)C1 (stereo not drawn) | i | i | i | i | i | nt | nt
